According to ChEMBL document CHEMBL1156864, “Boron-containing phenoxyacetanilide derivatives as hypoxia-inducible factor (HIF)-1alpha inhibitors” (Bioorg Med Chem Lett, 2010):

Key:
[1] = target: Hypoxia-inducible factor 1-alpha (Homo sapiens, UniProt Q16665); assay: Inhibition of hypoxia-induced HIF1alpha activation in human HeLa cells after 12 hrs by HRE-luciferase reporter gene assay; format: cell-based
Method in brief: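 HeLa cells stably carrying HRE(×5)-luciferase reporter, incubated 12 h with or without drug under hypoxic conditions. Supernatant removed, then luciferase assay. IC50 is concentration halving relative light units, read from semi-logarithmic dose–response plots; mean ± SD of triplicates.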

HeLa = assay: Growth inhibition of human HeLa cells after 48 hrs by MTT assay; format: functional
Method in brief: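 HeLa cells exposed 48 h under normoxia to 100 nM–100 μM compound; viable cells measured by MTT. GI50 read from semi-logarithmic dose–response plots; mean ± SD of triplicate samples.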

Sequence of Hypoxia-inducible factor 1-alpha (Q16665 whole entry): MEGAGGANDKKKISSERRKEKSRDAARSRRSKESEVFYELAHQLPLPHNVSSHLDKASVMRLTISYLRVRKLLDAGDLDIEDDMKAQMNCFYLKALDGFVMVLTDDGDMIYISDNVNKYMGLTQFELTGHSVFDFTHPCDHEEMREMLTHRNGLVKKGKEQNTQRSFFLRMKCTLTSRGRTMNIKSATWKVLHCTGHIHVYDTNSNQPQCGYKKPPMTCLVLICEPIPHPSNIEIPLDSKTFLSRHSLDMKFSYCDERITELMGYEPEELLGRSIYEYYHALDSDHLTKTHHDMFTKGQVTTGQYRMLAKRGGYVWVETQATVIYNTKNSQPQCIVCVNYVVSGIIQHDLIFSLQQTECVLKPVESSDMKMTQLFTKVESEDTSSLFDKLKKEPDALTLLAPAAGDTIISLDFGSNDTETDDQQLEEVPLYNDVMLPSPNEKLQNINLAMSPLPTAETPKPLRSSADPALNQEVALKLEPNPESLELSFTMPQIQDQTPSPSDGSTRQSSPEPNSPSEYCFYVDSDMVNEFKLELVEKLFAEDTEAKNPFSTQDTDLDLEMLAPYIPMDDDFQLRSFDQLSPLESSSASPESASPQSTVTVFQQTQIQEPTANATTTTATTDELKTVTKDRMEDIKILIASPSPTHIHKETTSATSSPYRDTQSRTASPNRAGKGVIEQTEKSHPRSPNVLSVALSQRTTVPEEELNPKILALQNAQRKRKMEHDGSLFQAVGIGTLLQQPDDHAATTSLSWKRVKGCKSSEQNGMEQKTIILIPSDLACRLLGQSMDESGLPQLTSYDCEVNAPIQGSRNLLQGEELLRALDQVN

| SMILES | IC50 [1] | GI50 (HeLa) |
| --- | --- | --- |
| O=C(COc1ccc(-c2ccccc2)cc1)Nc1cc(B(O)O)ccc1O | > 100 µM | 85.9 µM |
| Cc1ccc(OCC(=O)Nc2cc(B3OC(C)(C)C(C)(C)O3)ccc2O)cc1 | 90.6 µM | 17.7 µM |
| CC1(C)OB(c2ccc(O)c(NC(=O)COc3ccc(-c4ccccc4)cc3)c2)OC1(C)C | > 100 µM | 5.8 µM |
| Cc1ccc(OCC(=O)Nc2cc(B(O)O)ccc2O)cc1 | > 100 µM | 25.7 µM |
| CCc1ccc(OCC(=O)Nc2cc(B3OC(C)(C)C(C)(C)O3)ccc2O)cc1 | 91.8 µM | 8.6 µM |
| CCc1ccc(OCC(=O)Nc2cc(B(O)O)ccc2O)cc1 | > 100 µM | 14.9 µM |

Compounds with a lower IC50 [1], results first:

| IC50 [1] | GI50 (HeLa) | SMILES |
| --- | --- | --- |
| 3.1 µM | 51.6 µM | O=C(COc1ccc(C23CC4CC(CC(C4)C2)C3)cc1)Nc1cc(C(=O)O)ccc1O |
| 84.8 µM | 29.2 µM | O=C(COc1ccc(C2CCCCC2)cc1)Nc1cc(B(O)O)ccc1O |
| 40.3 µM | 21.3 µM | CC(C)(C)c1ccc(OCC(=O)Nc2cc(B(O)O)ccc2O)cc1 |
| 70.4 µM | 13.4 µM | CC1(C)OB(c2ccc(O)c(NC(=O)COc3ccc(C4CCCCC4)cc3)c2)OC1(C)C |
| 4.6 µM | 15.2 µM | O=C(COc1ccc(C23CC4CC(CC(C4)C2)C3)cc1)Nc1cc(B(O)O)ccc1O |
| 3.1 µM | 16 µM | CC1(C)OB(c2ccc(O)c(NC(=O)COc3ccc(C45CC6CC(CC(C6)C4)C5)cc3)c2)OC1(C)C |
| 35.3 µM | 12.1 µM | CC(C)(C)c1ccc(OCC(=O)Nc2cc(B3OC(C)(C)C(C)(C)O3)ccc2O)cc1 |
